This passage reports IC50 results from ChEMBL document CHEMBL3112575, “N¹,N¹-Dimethyl-N³-(3-(trifluoromethyl)phenethyl)propane-1,3-diamine, a new lead for the treatment of human African trypanosomiasis” (Eur J Med Chem, 2014).

pIC50: −log10 of the molar value.

The subject of this test is Trypanosoma brucei brucei. The test is described as follows: Antitrypanosomal activity against bloodstream form of Trypanosoma brucei brucei 427 after 48 hrs by Alamar Blue staining based fluorescence assay. The class given is functional, organism-based. Conditions: Trypanosoma brucei, 427, 48 h. The gist of the method:
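Starting inoculum 2×10³ bloodstream-form parasites per well in HMI-9 with 10% FBS, exposed to two-fold serial drug dilutions for 48 h at 37°C, 5% CO₂. Alamar Blue then added, with a further 4 h incubation. Fluorescence read at Ex 544/Em 590. Each plate included drug-free parasite wells and parasite-free, drug-free wells. IC₅₀ from three biological replicates, each the mean of three technical replicates.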
On the technique in general: Alamar Blue is a resazurin reagent that responds to reducing activity.
By pIC50 is commonly meant the IC50 on a negative log10 scale, so that one unit is a factor of ten. A high value points to a small IC50. `CN(C)CCCNCc1c(Br)cc(Br)c(O)c1Br` showed a pIC50 of less than 5.10. The same measure for `CN(C)CCCNCCc1cccc(Br)c1`: less than 5.10. The same measure for `COc1cc(CCN(CCCN(C)C)C(C)=O)c(Br)cc1Br`: less than 5.10; for `C#CCNCCc1cc(OC)c(Br)cc1Br`: less than 5.10. The same measure for `CN(C)CCCNCc1cccc(O)c1`: less than 5.10; for `CN(C)CCCNCCc1ccc(F)cc1`: less than 5.10; for `CN(C)CCCNCCc1cccc(F)c1`: less than 5.10. In turn, `COc1ccc(Br)cc1CCNCCCN(C)C` had a pIC50 of less than 5.10.

For the molecule `CN(C)CCCNCCc1cccc(Cl)c1`, the pIC50 was 6.15. For `COc1c(Br)cc(Br)c(CNCCCN(C)C)c1Br` the value was less than 5.10; for `COc1ccc(CNCCCN(C)C)cc1`, less than 5.10; for `COc1ccc(CCNCCCN(C)C)cc1Br`, less than 5.10. For `CN(C)CCCNCCc1ccccc1F` the value was less than 5.10; for `CN(C)CCCNCCc1c(F)cccc1Cl`, less than 5.10; for `CN(C)CCCNCCc1ccc(Cl)c(Cl)c1`, less than 5.10.

`CN(C)CCCNC1Cc2ccccc2C1` had a pIC50 of less than 5.10.

Take `COc1cc(CCNCCCN)c(Br)cc1Br`: the pIC50 is 5.70. `C#CCCNCCc1cc(OC)c(Br)cc1Br` gave a pIC50 of less than 5.10. For `COc1cccc(CCNCCCN(C)C)c1` the value was less than 5.10; for `CN(C)CCCNCc1cc(Br)c(O)c(Br)c1`, less than 5.10; for `COc1ccc(CCNCCCN(C)C)cc1Cl`, less than 5.10. In turn, `CN(C)CCCNCCc1c(Cl)cccc1Cl` showed a pIC50 of less than 5.10.

Molecule `COc1cc(CNCCCN(C)C)c(Br)cc1Br` showed a pIC50 of 5.34. For `COc1cc(CCN2CCCC2)c(Br)cc1Br` the value was less than 5.10.

For the molecule `COc1cccc(CNCCCN(C)C)c1`, the pIC50 was less than 5.10. The same measure for `CN(C)CCCNCCc1cccs1`: less than 5.10. The same measure for `CN(C)CCCNCCc1ccc(Cl)cc1`: less than 5.10.

`C#CCN(CCCN(C)C)CCc1cc(OC)c(Br)cc1Br` gave a pIC50 of less than 5.10. For `CN(C)CCCNCCc1ccccc1Cl` the value was less than 5.10; for `CN(C)CCCNCCc1ccc(Cl)cc1Cl`, less than 5.10.

In turn, `COc1cc(CCNCCCN(C)C)c(Br)cc1Br` showed a pIC50 of 6.52.

The molecule `COc1ccc(Br)c(CCNCCCN(C)C)c1Br` showed a pIC50 of 5.40. The molecule `COc1c(Br)cc(CNCCCN(C)C)cc1Br` gave a pIC50 of less than 5.10. The same measure for `CN(C)CCCNCc1cc(O)c(Br)cc1Br`: 5.66; for `CN(C)CCCNCCc1ccc(Br)cc1`: less than 5.10; for `CN(C)CCCNCCc1cccc(C(F)(F)F)c1`: 6.30. The same measure for `CN(C)CCCNCc1ccc(O)cc1`: less than 5.10. The same measure for `CN(C)CCCNCCc1ccccc1Br`: less than 5.10; for `CN(C)CCCNCCc1ccc2ccccc2c1`: 5.40.

The molecule `COc1cc(CCNCCCO)c(Br)cc1Br` had a pIC50 of less than 5.10.
